One data set deals with A549. Kind of data set: Cytotoxicity against human A549 cells assessed as reduction in cell viability measured after 24 hrs by MTT assay. Type of data set: cell-based. Conditions: a549, 24 h. On the technique in general: Formazan colour is commonly taken as a measure of viable cells.
Data set [1] relates to dengue virus type 2. Nature of the data set: Antiviral activity against Dengue virus serotype 2 New Guinea C infected in pre-seeded Huh-7 cells assessed as inhibition of viral replication incubated for 72 hrs by immunodetection based secondary yield reduction assay. It counts as functional, organism-based. Particulars: Dengue virus, New Guinea C, Huh-7, 72 h; read-out: IC50.

Data set [2] relates to dengue virus type 2. Nature of the data set: Antiviral activity against Dengue virus serotype 2 New Guinea C infected in pre-seeded Huh-7 cells assessed as inhibition of viral replication incubated for 72 hrs by immunodetection based direct yield reduction assay. It counts as functional, organism-based. Conditions: huh-7.
Data set [3] is described as follows: Selectivity index, ratio of CC50 for human Huh-7 cells to IC50 for Dengue virus serotype 2 New Guinea C infected in pre-seeded Huh-7 cells assessed as inhibition of viral replication incubated for 72 hrs by immunodetection based secondary yield reduction assay. Type of data set: toxicity, cell-based. Conditions: read-out: Selectivity Index.
The subject of data set [4] is Zika virus. Kind of data set: Antiviral activity against Zika virus H/PF/2013 infected in pre-seeded Huh-7 cells assessed as inhibition of viral replication incubated for 72 hrs by immunodetection based direct yield reduction assay. It counts as functional, organism-based. Conditions: H/PF/2013, Huh-7, 72 h. Put shortly: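 Direct yield reduction in Huh7 cells (7000/well), infected with 50 TCID₅₀ of DENV or ZIKV, or 25 TCID₅₀ of WNV. Adsorption 1 h at 37 °C, then virus removed and serial compound dilutions added. Incubated 72 h (DENV, ZIKV) or 48 h (WNV). Viral antigen immunodetected on the monolayer. IC₅₀ by non-linear regression, mean of three experiments. SI = CC₅₀ (Huh7, CellTiter-Glo luminescence)/IC₅₀.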

Data set [5] relates to Zika virus. Kind of data set: Antiviral activity against Zika virus H/PF/2013 infected in pre-seeded Huh-7 cells assessed as inhibition of viral replication incubated for 72 hrs by immunodetection based plaque reduction assay. Type of data set: functional, organism-based. Conditions: H/PF/2013, Huh-7, 72 h.
Data set [6] in a line: Selectivity index, ratio of CC50 for human Huh-7 cells to IC50 for West Nile virus lineage 1 (Italy/2009) infected in pre-seeded Huh-7 cells assessed as inhibition of viral replication incubated for 48 hrs by immunodetection based plaque reduction assay. It counts as toxicity, cell-based. Conditions: read-out: Selectivity Index.
In data set [7] the test system is Influenza A virus. Nature of the data set: Antiviral activity against Influenza A Puerto Rico/8/34/H1N1 infected in human A549 cells assessed as inhibition of hemagglutinin expression at 20 uM treated 2 to 6 hrs post infection for 24 hrs followed by infection in fresh monolayer of MDCK cells with supernatant for 24 hrs by time-of-addition assay. It counts as functional, organism-based. Particulars: A/Puerto Rico/8/1934(H1N1), time 2-6 hrs.

Data set [8] relates to Influenza A virus. Nature of the data set: Antiviral activity against Influenza A Puerto Rico/8/34/H1N1 infected in human A549 cells assessed as reduction in viral protein expression at 20 uM treated for 24 hrs post viral adsorption followed by staining with anti-Flu antibody observed at 24 hrs post infection by In-cell western assay. Type of data set: functional, organism-based. Particulars: A/Puerto Rico/8/1934(H1N1).

Data set [9] deals with Influenza A virus. Kind of data set: Antiviral activity against Influenza A/California/04/2009H1N1 infected in human A549 cells assessed as reduction in viral protein expression at 20 uM pretreated for 2 hrs followed by staining with anti-Flu antibody observed at 24 hrs post infection by In-cell western assay. It counts as functional, organism-based.
The test system of data set [10] is Influenza A virus. Kind of data set: Antiviral activity against Influenza A/California/04/2009H1N1 infected in human A549 cells assessed as reduction in viral protein expression at 20 uM treated for 1 hr during viral adsorption followed by staining with anti-Flu antibody observed at 24 hrs post infection by In-cell western assay. Type of data set: functional, organism-based.

For data set [11], the system named is Influenza A virus. Nature of the data set: Antiviral activity against Influenza A/California/04/2009H1N1 infected in human A549 cells assessed as reduction in viral protein expression at 20 uM treated for 24 hr pdp viral adsorption followed by staining with anti-Flu antibody observed at 24 hrs post infection by In-cell western assay. Type of data set: functional, organism-based.

Data set [12] deals with Influenza A virus. Nature of the data set: Antiviral activity against Influenza A virus (A/parrot/Ulster/73(H7N1)) infected in human A549 cells assessed as reduction in viral protein expression at 20 uM pretreated for 2 hrs followed by staining with anti-Flu antibody observed at 24 hrs post infection by In-cell western assay. It counts as functional, organism-based.
Data set [13] relates to Influenza A virus. Nature of the data set: Antiviral activity against Influenza A virus (A/parrot/Ulster/73(H7N1)) infected in human A549 cells assessed as reduction in viral protein expression at 20 uM treated for 24 hrs post viral adsorption followed by staining with anti-Flu antibody observed at 24 hrs post infection by In-cell western assay. Type of data set: functional, organism-based.

For data set [14], the system named is SARS-CoV-2. Nature of the data set: Antiviral activity against SARS-COV 2 infected in human Caco-2 cells assessed as inhibition of viral replication at MOI of 0.01 and incubated after 2 hrs post infection for 48 hrs by immunodetection assay. Particulars: Severe acute respiratory syndrome coronavirus 2, Caco-2. Type of data set: functional, organism-based.
Data set [15] relates to SARS-CoV-2. Kind of data set: Antiviral activity against SARS-COV 2 infected in monkey Vero E6 cells assessed as inhibition of viral replication at MOI of 0.01 and incubated after 2 hrs post infection for 48 hrs by direct yield reduction assay. It counts as functional, organism-based. Particulars: Severe acute respiratory syndrome coronavirus 2, Vero C1008.
For the next data set, the system named is Calu-3. Nature of the data set: Cytotoxicity against human Calu-3 cells infected with SARS-COV-2 by celltiter-glo luminescent cell viability assay. Conditions: calu-3. It counts as cell-based. The gist of the method:
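Compound-exposed cells assessed by CellTiter-Glo luminescence versus DMSO control; CC50 from dose-response.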

Data set [16] in a line: Selectivity index, ratio of CC50 for human Calu-3 cells infected with SARS-COV-2 to IC50 for SARS-COV 2 infected in human Calu-3 cells. Particulars: read-out: Selectivity Index. It counts as toxicity, cell-based.
For data set [17], the system named is SARS-CoV-2. Nature of the data set: Antiviral activity against SARS-COV 2 infected in quadruplicate Vero E6 cells with DYRA supernatant assessed as reduction in viral replication at 20 uM. It counts as functional. Particulars: Severe acute respiratory syndrome coronavirus 2, Vero C1008.
A short description of data set [18]: Inhibition of full length ZIKA virus NS5 RNA dependent RNA polymerase incubated for 10 mins by picogreen staining based fluorescent analysis (Rvb= 1+/-0.2 uM).
The nature of data set [19]: Inhibition of full length ZIKV NS5-MTase domain using 7MeGpppAC4 as a substrate incubated for 30 mins by filter binding assay. Further details: species or system Zika virus.
For data set [20], the system named is Huh-7. Nature of the data set: Effect on formation of DENV replication complex in human Huh-7 cells assessed as reduction in expression of NS3 at 50 uM measured after 8 to 24 hrs by DAPI staining based confocal microscopy analysis. It counts as functional, cell-based. Conditions: time 8-24 hrs. The gist of the method:
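Huh-7 cells (1 × 10⁴) on coverslips infected with DENV-2 (MOI 0.05), treated (100 or 50 μM as listed), fixed in 4% paraformaldehyde at 8, 12, 16, 24 h; anti-NS3/anti-NS5 with Alexa 488/568 secondaries, DAPI; confocal, 5 random fields at 40×; % positive cells; 2-way ANOVA with Dunnett.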

The test system of data set [21] is Huh-7. Kind of data set: Effect on formation of DENV replication complex in human Huh-7 cells assessed as reduction NS3:NS5 colocalization into nucleus at 50 uM measured after 16 to 24 hrs by DAPI staining based confocal microscopy analysis. It counts as functional, cell-based. Conditions: time 16-24 hrs. Put shortly:
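DENV-2-infected Huh-7 cells (MOI 0.05) treated at 50 μM, fixed at 8–24 h, stained for NS3/NS5; confocal colocalization by Manders coefficients with Costes P ≥95% as signal; versus untreated control; repeated at least twice.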

Calls of active or inactive are those of the source. The rule behind the calls is not given here.

These results are taken from ChEMBL document CHEMBL4842338, “System-oriented optimization of multi-target 2,6-diaminopurine derivatives: Easily accessible broad-spectrum antivirals active against flaviviruses, influenza virus and SARS-CoV-2” (Eur J Med Chem, 2021).

For orientation: CC50 means the concentration at which the toxic effect on the cells reaches its halfway point. What is called IC50 is the midpoint of a concentration-inhibition curve. As a reminder, the inhibition is the share of the control response that was lost under treatment.

Consider `FC(F)(F)c1cccc(Nc2nc(NCCOc3ccccc3)nc3[nH]cnc23)c1`, for which the CC50 came to 106 µM in the data set with A549 and 120 µM with Calu-3. Further, the half-inhibitory concentration (IC50) with dengue virus type 2 [1] was 2.6 µM; in the data set on dengue virus type 2 [2], “Not Active”; with Zika virus [4], 0.8 µM; in the data set with Zika virus [5], 0.5 µM; in the data set on SARS-CoV-2 [14], 5.9 µM; with SARS-CoV-2 [15] it was 53.4 µM. The IC50 in [18] is 12.8 µM; in data set [19], “Not Active”. In [3], the selectivity ratio at 72 h is 77. The selectivity ratio at 48 h in [6] came out at 51. In addition, the outcome with Influenza A virus [7] was inactive. Also, the outcome with Influenza A virus [8], with Influenza A virus [9], in the data set with Influenza A virus [10], with Influenza A virus [11], in the data set on Influenza A virus [12] and in the data set with Influenza A virus [13] was Active. For the same compound, the result in the data set on Huh-7 [20] and in the data set with Huh-7 [21] was Active. Also, the selectivity ratio in data set [16] came to 240. Besides, the inhibition at 20 µM in the data set with SARS-CoV-2 [17] was determined as 91.9%.
